Source: ChEMBL document CHEMBL4622968, “Discovery of [1,2,4]triazolo[4,3-a]pyridines as potent Smoothened inhibitors targeting the Hedgehog pathway with improved antitumor activity in vivo” (Bioorg Med Chem, 2020)
Active and inactive are the calls of the source. No cut-off for these calls is given here.

Experiments:
[1] = tested on: AN3-CA; assay: Antiproliferation activity against human AN3CA cells assessed as reduction in cell viability incubated for 72 hr by MTT assay; format: functional, cell-based
How it was run: (§1)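 MTT assay. Cells were plated overnight and exposed to a range of concentrations for 72 h. MTT was then added for 4 h and absorbance read at 570 nm. Inhibition% = [(control − compound)/(control − blank)] × 100. IC50 was fitted from the curves. Mean ± S.D. of 3–5 separate experiments. RPMI 1640 + 10% FBS; MCF10A in DMEM/F12 with 5% horse serum, EGF, hydrocortisone, insulin and cholera toxin.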

[2] = biological target: T1, Protein smoothened (Homo sapiens, UniProt Q99835); assay: Displacement of BODIPY-Cyclopamine from wild type Smo receptor (unknown origin) expressed in HEK293 cells incubated for 12 hrs by Hoechst 33342 based fluorescence microscopic method; format: cell-based
T1 sequence (Q99835 whole entry): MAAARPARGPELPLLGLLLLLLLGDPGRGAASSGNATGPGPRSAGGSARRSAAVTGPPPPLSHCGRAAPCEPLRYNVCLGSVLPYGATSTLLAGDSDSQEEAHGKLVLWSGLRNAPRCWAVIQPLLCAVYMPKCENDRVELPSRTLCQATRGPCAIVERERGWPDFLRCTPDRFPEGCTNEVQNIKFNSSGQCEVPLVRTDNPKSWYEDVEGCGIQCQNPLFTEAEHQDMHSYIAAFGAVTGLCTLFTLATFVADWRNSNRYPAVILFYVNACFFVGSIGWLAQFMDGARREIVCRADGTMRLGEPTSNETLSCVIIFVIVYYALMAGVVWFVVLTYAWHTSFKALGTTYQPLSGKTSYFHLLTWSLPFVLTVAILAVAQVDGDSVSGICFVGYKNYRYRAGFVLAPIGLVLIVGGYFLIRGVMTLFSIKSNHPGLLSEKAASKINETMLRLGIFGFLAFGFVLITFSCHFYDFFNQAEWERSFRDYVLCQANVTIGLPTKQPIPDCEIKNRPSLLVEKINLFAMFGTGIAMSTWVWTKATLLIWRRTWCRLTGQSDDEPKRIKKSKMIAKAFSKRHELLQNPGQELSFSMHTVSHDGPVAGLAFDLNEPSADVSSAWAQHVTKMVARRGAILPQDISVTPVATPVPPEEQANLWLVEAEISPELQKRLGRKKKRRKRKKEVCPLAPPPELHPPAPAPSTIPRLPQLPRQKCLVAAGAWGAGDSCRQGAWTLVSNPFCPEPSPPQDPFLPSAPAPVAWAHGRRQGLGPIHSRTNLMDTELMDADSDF
How it was run: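 HEK293 cells were transiently transfected in triplicate with a wild-type Smo plasmid, with expression confirmed by western blot. Cells were loaded with BODIPY-cyclopamine, then given unlabelled cyclopamine (25 μM) or test compound (1 or 25 μM) for 12 h at 37 °C. Nuclei were counterstained with Hoechst 33342. Green fluorescence was imaged by fluorescence microscopy.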

[3] = tested on: MDA-MB-468; assay: Induction of cell cycle arrest in human MDA-MB-468 cells assessed as cell accumulation at G0/G1 phase at 28 uM incubated for 48 hrs by propidium iodide staining-based flow cytometric analysis (reference value: 38.94 %); format: functional
How it was run: (§2)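 Cells were seeded at 1.2×10^5 per well and treated for 48 h (MDA-MB-468: 14, 28, 56 μM). Cells were fixed in 75% ethanol at −20 °C overnight, stained with PI and analysed by flow cytometry. Mean ± S.D. of three independent experiments versus DMSO.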

[4] = Acute toxicity in Kunming mouse assessed as mortality at 4552 mg/kg, ig observed for 14 days relative to control; format: organism-based; details: in vivo, po, read-out: Activity
How it was run: (§3)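 Kunming mice, groups of 5 female and 5 male per dose, dosed once by gavage at graded doses; mortality recorded over 14 days as dead/treated and percent. LD50 derived by improved Karber's method: LD50 = lg^-1[xm − i(ΣP − 0.5)], xm log of maximal dose, i log ratio of neighbouring doses; 95% confidence intervals given.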

[5] = tested on: MDA-MB-468; assay: Induction of cell cycle arrest in human MDA-MB-468 cells assessed as cell accumulation at G0/G1 phase at 14 uM incubated for 48 hrs by propidium iodide staining-based flow cytometric analysis (reference value: 38.94 %); format: functional; how it was run: as §2
[6] = tested on: MDA-MB-468; assay: Induction of cell cycle arrest in human MDA-MB-468 cells assessed as cell accumulation at G2/M phase incubated for 48 hrs by propidium iodide staining-based flow cytometric analysis; format: functional; how it was run: as §2
[7] = tested on: MDA-MB-231; assay: Antiproliferation activity against human MDA-MB-231 cells assessed as reduction in cell viability incubated for 72 hrs measured after 4 hrs by MTT assay; format: functional, cell-based; how it was run: as §1
[8] = biological target: T1, Protein smoothened; assay: Binding affinity to recombinant human Smo receptor assessed as maximum response at equilibrium by SPR analysis
How it was run: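 Surface plasmon resonance with recombinant Smo protein, run in PBS at a flow rate of 2 μL/s and 4 °C. Analytes were injected at 2.5, 5 and 10 μM. The chip was regenerated with 0.5% SDS:glycine-HCl pH 2.0 (1:1). ka, kd, Rmax, KA and KD came from a global fit of the sensorgrams.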

[9] = tested on: MDA-MB-468; assay: Induction of cell cycle arrest in human MDA-MB-468 cells assessed as cell accumulation at S phase at 28 uM incubated for 48 hrs by propidium iodide staining-based flow cytometric analysis (reference value: 34.20 %); format: functional; how it was run: as §2
[10] = tested on: MDA-MB-468; assay: Induction of cell cycle arrest in human MDA-MB-468 cells assessed as cell accumulation at G2/M phase at 14 uM incubated for 48 hrs by propidium iodide staining-based flow cytometric analysis (reference value: 26.66 %); format: functional; how it was run: as §2
[11] = tested on: MDA-MB-468; assay: Induction of apoptosis in human MDA-MB-468 cells assessed as necrotic cells at 56 uM incubated for 48 hrs by annexin-V-FITC staining based flow cytometric method (reference value: 1.52 %); format: functional
[12] = tested on: MDA-MB-468; assay: Induction of apoptosis in human MDA-MB-468 cells assessed as increase in Bax protein expression level incubated for 1 hr by Western blot analysis; format: functional, cell-based
[13] = species: Mus musculus; assay: Inhibition of SAG-induced hedgehog pathway in mouse NIH/3T3 cells assessed as inhibition of Smo localization to primary cilia pretreated with SAG for 6 hrs followed by incubating for 24 hrs by confocal laser-scanning microscopy; format: cell-based
How it was run: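 NIH3T3 cells in DMEM + 10% FBS were seeded at 2×10^4 per well on chamber slides for 24 h. They were stimulated with SAG (200 nM) for 6 h, then exposed to compound for 24 h. Cells were fixed in 4% paraformaldehyde and permeabilized with 0.1% Triton. Acetylated α-tubulin and Smo were immunostained and imaged by confocal microscopy.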

[14] = tested on: MDA-MB-468; assay: Induction of apoptosis in human MDA-MB-468 cells assessed as late apoptotic cells at 14 uM incubated for 48 hrs by annexin-V-FITC staining based flow cytometric method (reference value: 0.99 %); format: functional
[15] = tested on: MDA-MB-468; assay: Induction of apoptosis in human MDA-MB-468 cells assessed as late apoptotic cells at 28 uM incubated for 48 hrs by annexin-V-FITC staining based flow cytometric method (reference value: 0.99 %); format: functional
[16] = tested on: MCF7; assay: Antiproliferation activity against human MCF7 cells assessed as reduction in cell viability incubated for 72 hrs by MTT assay; format: functional, cell-based; details: MCF7, 72 h; how it was run: as §1
[17] = tested on: MDA-MB-231; assay: Induction of cell cycle arrest in human MDA-MB-231 cells assessed as cell accumulation at G0/G1 phase incubated for 48 hrs by propidium iodide staining-based flow cytometric analysis; format: functional
[18] = tested on: MDA-MB-468; assay: Induction of apoptosis in human MDA-MB-468 cells assessed as decrease in Bcl2 protein expression level incubated for 1 hr by Western blot analysis; format: functional, cell-based
[19] = tested on: MDA-MB-468; assay: Induction of apoptosis in human MDA-MB-468 cells assessed as live cells at 28 uM incubated for 48 hrs by annexin-V-FITC staining based flow cytometric method (reference value: 98.5 %); format: functional
[20] = tested on: HeLa; assay: Antiproliferation activity against human HeLa cells assessed as reduction in cell viability incubated for 72 hrs by MTT assay; format: functional, cell-based; how it was run: as §1
[21] = Acute toxicity in Kunming mouse assessed as mortality at 3008 mg/kg, ig observed for 14 days relative to control; format: organism-based; details: in vivo, po, read-out: Activity; how it was run: as §3
[22] = tested on: MCF-10A; assay: Cytotoxicity against human MCF10A cells assessed as cell viability incubated for 72 hrs measured by MTT assay; format: cell-based; how it was run: as §1
[23] = Acute toxicity in Kunming mouse assessed as mortality at 5226 mg/kg, ig observed for 14 days relative to control; format: organism-based; details: in vivo, po, read-out: Activity; how it was run: as §3
[24] = tested on: MDA-MB-468; assay: Induction of apoptosis in human MDA-MB-468 cells assessed as early apoptotic cells at 28 uM incubated for 48 hrs by annexin-V-FITC staining based flow cytometric method (reference value: 2.00 %); format: functional
[25] = tested on: MDA-MB-231; assay: Induction of apoptosis in human MDA-MB-231 cells assessed as decrease in Bcl2 protein expression level incubated for 1 hr by Western blot analysis; format: functional, cell-based
[26] = tested on: MDA-MB-468; assay: Induction of apoptosis in human MDA-MB-468 cells assessed as live cells at 56 uM incubated for 48 hrs by annexin-V-FITC staining based flow cytometric method (reference value: 98.5 %); format: functional

For `O=C(Nc1ccc(Cl)c(-c2nnc3c(Cl)cccn23)c1)c1ccc(Cl)nc1Cl`, the IC50 [1] was 44.5 µM, the Activity [2] was “Dose-dependent effect” and the Activity [3] was 29.86%. The mortality at 336 h [4] was 60%, the Activity [5] was 30.69% and the Activity [6] was “Dose-dependent effect”. For the same compound, the IC50 [7] was 29.5 µM, the Rmax [8] was 90.5 RU and the Activity [9] was 39%. The Activity [10] was 86%, the Activity [11] was 9.06% and the Activity [12] was “Active”. The inhibition [13] was “Active”, the Activity [14] was 7.15% and the Activity [15] was 14.6%. For the same compound, the IC50 [16] was 61.5 µM, the Activity [17] was “Dose-dependent effect” and the Activity [18] was “Active”. It also gave an Activity [19] of 67.8%, an IC50 [20] of 66.3 µM and a mortality at 336 h [21] of 10%. The IC50 [22] was greater than 100 µM, the mortality at 336 h [23] was 70% and the Activity [24] was 7.71%. The Activity [25] was “Active” and the Activity [26] was 60.3%.
